pIC50: −log10 of the molar value. The source made the active and inactive calls. No cut-off for these calls is given here.
Legend:
Homo sapiens [1] = species: Homo sapiens; experiment: Inhibition of human recombinant synovial PLA2 by at 5 uM
Procedure, shortened: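 Single peptide concentration of 5 µM against purified human synovial type IIA sPLA2 (0.85 pmol), with [3H]arachidonate-labeled E. coli membranes as substrate in 100 mM Tris-HCl, 25 mM CaCl2, pH 7.5. Released label was counted by liquid scintillation, in triplicate. Results are % inhibition relative to enzyme preincubated with buffer alone; groups were compared by one-way ANOVA with Dunnett's test.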

[2] = Inhibition of human recombinant synovial PLA2
Procedure, shortened: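 Purified human synovial type IIA sPLA2 (0.85 pmol) was preincubated with peptide (1-250 range) and then reacted with [3H]arachidonate-labeled E. coli membranes in 100 mM Tris-HCl, 25 mM CaCl2, pH 7.5. Released [3H]arachidonate was counted by liquid scintillation, in triplicate. IC50 (mean ± SD) was obtained from sigmoid curves by nonlinear regression of % inhibition versus buffer-only control.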

Homo sapiens [3] = species: Homo sapiens; experiment: Inhibition of IL-1-beta-induced sPLA2 production in human RASFs at 5 uM by ELISA; format: functional
Procedure, shortened: (§1)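 Primary synovial fibroblasts from three RA knee-replacement patients, passages 3-8, grown to confluence and serum-starved 16 h. Cells were preincubated 1 h at 37 °C with 5 µM peptide or vehicle (0.1% DMSO final), then given hrIL-1β 10 ng/mL for 24 h. Supernatants were stored at -20 °C, and type IIA sPLA2 or MMP-1/-2/-9 was measured by ELISA in triplicate.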

Homo sapiens [4] = species: Homo sapiens; experiment: Inhibition of IL-1-beta-induced MMP2 levels in human RASFs after 1 hr by ELISA; format: functional; procedure, shortened: as §1
[5] = Toxicity against human RASF at 1 to 10 uM after 24 hrs
Procedure, shortened: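 Primary RA synovial fibroblasts (passages 3-8) were exposed to peptide at 1, 5 and 10 µM for 24 h. Viability was read by the XTT cell proliferation assay.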

Homo sapiens [6] = species: Homo sapiens; experiment: Inhibition of IL-1-beta-induced MMP1 levels in human RASFs after 1 hr by ELISA; format: functional; procedure, shortened: as §1
Homo sapiens [7] = species: Homo sapiens; experiment: Effect on IL-1-beta-stimulated TIMP2 production in human RASFs; format: functional
Homo sapiens [8] = species: Homo sapiens; experiment: Inhibition of IL-1-beta-induced MMP9 levels in human RASFs after 1 hr by ELISA; format: functional; procedure, shortened: as §1
Homo sapiens [9] = species: Homo sapiens; experiment: Inhibition of IL-1-beta-induced sPLA2 production in human RASFs by ELISA; format: functional
Procedure, shortened: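 RA synovial fibroblasts (passages 3-8, serum-starved 16 h) were preincubated 1 h at 37 °C with peptide (1, 2.5, 5 or 10 µM) or vehicle (0.1% DMSO final), then cultured a further 24 h with or without IL-1β 10 ng/mL. Supernatant sPLA2-IIA was measured by EIA in triplicate; mean ± SD from a representative of three RASF lines.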

Homo sapiens [10] = species: Homo sapiens; experiment: Inhibition of IL-1-beta-induced MMP9 gene expression in human RASFs by QRT-PCR; format: functional
Procedure, shortened: (§2)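 Primary synovial fibroblasts from three RA patients (passages 3-8), grown to confluence in DMEM/10% FBS and serum-starved 16 h. Preincubated 1 h with 5 µM peptide or vehicle (0.1% DMSO final), then stimulated 24 h with hrIL-1β 10 ng/mL. Cells from 3 flasks pooled per group, total RNA isolated and DNase-treated, then transcripts quantified by qRT-PCR. Unstimulated cells served as controls.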

Homo sapiens [11] = species: Homo sapiens; experiment: Inhibition of IL-1-beta-induced MMP1 gene expression in human RASFs by QRT-PCR; format: functional; procedure, shortened: as §2
Oryctolagus cuniculus [12] = species: Oryctolagus cuniculus; experiment: Inhibition of IL-1-beta-induced TIMPs gene expression in rabbit HIG82 cells by QRT-PCR; format: functional, cell-based
Procedure, shortened: (§3)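 Rabbit HIG-82 fibroblast-like synoviocytes were grown in Ham's F-12/10% FBS to 80% confluence. They were serum-starved 2 h with or without 5 µM peptide; controls got medium or vehicle (0.1% DMSO). Cells were then stimulated 24 h with rhIL-1β 5 ng/mL, washed in cold PBS, RNA extracted, and transcripts measured by qRT-PCR.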

Oryctolagus cuniculus [13] = species: Oryctolagus cuniculus; experiment: Inhibition of IL-1-beta-induced sPLA2 gene expression in rabbit HIG82 cells by QRT-PCR; format: functional, cell-based; procedure, shortened: as §3
Homo sapiens [14] = species: Homo sapiens; experiment: Inhibition of IL-1-beta-induced TIMPs gene expression in human RASFs by QRT-PCR; format: functional; procedure, shortened: as §2
Homo sapiens [15] = species: Homo sapiens; experiment: Inhibition of IL-1-beta-induced MMP2 gene expression in human RASFs by QRT-PCR; format: functional; procedure, shortened: as §2
Homo sapiens [16] = species: Homo sapiens; experiment: Inhibition of IL-1-beta-induced sPLA2 gene expression in human RASFs by QRT-PCR; format: functional; procedure, shortened: as §2
Oryctolagus cuniculus [17] = species: Oryctolagus cuniculus; experiment: Inhibition of IL-1-beta-induced MMP2 gene expression in rabbit HIG82 cells by QRT-PCR; format: functional, cell-based; procedure, shortened: as §3
Oryctolagus cuniculus [18] = species: Oryctolagus cuniculus; experiment: Inhibition of IL-1-beta-induced MMP9 gene expression in rabbit HIG82 cells by QRT-PCR; format: functional, cell-based; procedure, shortened: as §3
Oryctolagus cuniculus [19] = species: Oryctolagus cuniculus; experiment: Inhibition of IL-1-beta-induced MMP1 gene expression in rabbit HIG82 cells by QRT-PCR; format: functional, cell-based; procedure, shortened: as §3

Row | Molecule | inhibition (Homo sapiens [1]) | pIC50 [2] | other results
1 | CC[C@H](C)[C@@H](NC(=O)[C@@H](N)CC(=O)O)C(=O)N[C@@H](Cc1cnc[nH]1)C(=O)N[C@H](C(=O)N[C@@H](Cc1c[nH]c2ccccc12)C(=O)N[C@@H](CC(=O)O)C(=O)NCC(=O)N[C@H](C(=O)O)C(C)C)C(C)C | 45.9% | 5.24 | 
2 | CC[C@H](C)[C@@H](NC(=O)[C@H](CC(=O)O)NC(=O)[C@@H](NC(=O)[C@@H](N)CCCNC(=N)N)C(C)C)C(=O)N[C@@H](Cc1cnc[nH]1)C(=O)N[C@H](C(=O)N[C@@H](Cc1c[nH]c2ccccc12)C(=O)N[C@@H](CC(=O)O)C(=O)NCC(=O)N[C@H](C(=O)O)C(C)C)C(C)C | 59.5% | 5.44 | 
3 | CC[C@H](C)[C@@H](NC(=O)[C@H](CC(=O)O)NC(=O)[C@@H](N)C(C)C)C(=O)N[C@@H](Cc1cnc[nH]1)C(=O)N[C@H](C(=O)N[C@@H](Cc1c[nH]c2ccccc12)C(=O)N[C@@H](CC(=O)O)C(=O)NCC(=O)N[C@H](C(=O)O)C(C)C)C(C)C | 56.4% | 5.42 | 
4 | CC[C@H](C)[C@@H](NC(=O)[C@H](CC(=O)O)NC(=O)[C@@H](NC(=O)[C@H](CCCNC(=N)N)NC(=O)CN)C(C)C)C(=O)N[C@@H](Cc1cnc[nH]1)C(=O)N[C@H](C(=O)N[C@@H](Cc1c[nH]c2ccccc12)C(=O)N[C@@H](CC(=O)O)C(=O)NCC(=O)N[C@H](C(=O)O)C(C)C)C(C)C | 14.2% |  | 
5 | CCc1c(C(=O)C(N)=O)c2c(OCC(=O)O)cccc2n1Cc1ccccc1 [VARESPLADIB] |  |  | Activity (Homo sapiens [3]): Active; Activity (Homo sapiens [4]): Active; Activity [5]: Non-toxic; Activity (Homo sapiens [6]): Active; Activity (Homo sapiens [7]): inactive; Activity (Homo sapiens [8]): Active
6 | H-IHVWDGV-OH | 35.4% | 5.21 | 
7 | H-LGRVDIHVWDGV-OH | 34.2% |  | 
8 | H-LGRVDIHVWDGVY-OH | 48.7% | 5.23 | 
9 | H-LGRVDIHVWDGVYI-OH | 49.7% | 5.24 | 
10 | H-LGRVDIHVWDGVYIR-OH | 51% | 5.24 | 
11 | H-LGRVDIHVWDGVYIRG-OH | 52.4% | 5.25 | 
12 | H-LGRVDIHVWDGVYIRGR-OH | 55.6% | 5.28 | 
13 | H-VDIHVWAGV-OH | 48.5% | 5.26 | 
14 | H-VDIHVWDGVVDIHVWDGV-OH | 74.5% | 5.92 | Activity (Homo sapiens [3]): Active; Activity (Homo sapiens [9]): Dose-dependent effect; Activity (Homo sapiens [10]): Active; Activity (Homo sapiens [11]): Active; Activity (Oryctolagus cuniculus [12]): inactive; Activity (Homo sapiens [4]): Active; Activity (Oryctolagus cuniculus [13]): Active; Activity (Homo sapiens [14]): inactive; Activity (Homo sapiens [15]): Active; Activity (Homo sapiens [16]): Active; Activity (Oryctolagus cuniculus [17]): Active; Activity [5]: Non-toxic; Activity (Homo sapiens [6]): Active; Activity (Oryctolagus cuniculus [18]): Active; Activity (Homo sapiens [7]): inactive; Activity (Oryctolagus cuniculus [19]): Active; Activity (Homo sapiens [8]): Active
15 | H-VDIHVWEGV-OH | 57.6% | 5.31 | 
16 | H-VDIHVWSGV-OH | 52.5% | 5.28 | 

Source: ChEMBL document CHEMBL1138293, “Novel peptide inhibitors of human secretory phospholipase A2 with antiinflammatory activity: solution structure and molecular modeling” (J Med Chem, 2007)
